Legend:
Rattus norvegicus [1] = organism: Rattus norvegicus; assay: Cataleptogenic effect in rats; format: functional
Method in brief: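 Rats scored on a vertical wire grid hourly 1–6 h after dosing; catalepsy counted when immobility lasted at least 15 s.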

Mus musculus = organism: Mus musculus; assay: Antagonism of methyl phenidate-induced gnawing behavior in mice; format: functional
Method in brief: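 Test compound given ip (or sc) 2 h before methyl phenidate (60 mg/kg); mice housed in pairs on corrugated cardboard in gnawing cages, 5–9 pairs per dose.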

[2] = target: T1, Adrenergic receptor alpha-1 (Rattus norvegicus, UniProt P15823+P23944+P43140); assay: Binding affinity against Alpha-1 adrenergic receptor, activity is expressed as IC50 values; format: protein assay
T1 sequence (P15823 whole entry): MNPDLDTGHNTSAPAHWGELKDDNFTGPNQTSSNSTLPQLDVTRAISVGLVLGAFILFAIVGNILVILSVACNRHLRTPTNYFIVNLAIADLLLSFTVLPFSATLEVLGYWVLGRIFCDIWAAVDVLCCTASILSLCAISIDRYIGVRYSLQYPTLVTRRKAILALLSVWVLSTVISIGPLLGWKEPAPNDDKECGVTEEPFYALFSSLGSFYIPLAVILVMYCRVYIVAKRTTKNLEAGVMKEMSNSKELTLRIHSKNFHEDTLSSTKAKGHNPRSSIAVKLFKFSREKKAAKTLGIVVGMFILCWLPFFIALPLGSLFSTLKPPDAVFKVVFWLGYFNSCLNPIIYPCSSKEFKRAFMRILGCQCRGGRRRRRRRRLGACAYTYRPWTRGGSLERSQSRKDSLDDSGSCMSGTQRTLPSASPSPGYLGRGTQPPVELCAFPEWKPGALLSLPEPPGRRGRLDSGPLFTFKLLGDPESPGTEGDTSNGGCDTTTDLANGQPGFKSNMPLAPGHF
T1 sequence (P23944 whole entry): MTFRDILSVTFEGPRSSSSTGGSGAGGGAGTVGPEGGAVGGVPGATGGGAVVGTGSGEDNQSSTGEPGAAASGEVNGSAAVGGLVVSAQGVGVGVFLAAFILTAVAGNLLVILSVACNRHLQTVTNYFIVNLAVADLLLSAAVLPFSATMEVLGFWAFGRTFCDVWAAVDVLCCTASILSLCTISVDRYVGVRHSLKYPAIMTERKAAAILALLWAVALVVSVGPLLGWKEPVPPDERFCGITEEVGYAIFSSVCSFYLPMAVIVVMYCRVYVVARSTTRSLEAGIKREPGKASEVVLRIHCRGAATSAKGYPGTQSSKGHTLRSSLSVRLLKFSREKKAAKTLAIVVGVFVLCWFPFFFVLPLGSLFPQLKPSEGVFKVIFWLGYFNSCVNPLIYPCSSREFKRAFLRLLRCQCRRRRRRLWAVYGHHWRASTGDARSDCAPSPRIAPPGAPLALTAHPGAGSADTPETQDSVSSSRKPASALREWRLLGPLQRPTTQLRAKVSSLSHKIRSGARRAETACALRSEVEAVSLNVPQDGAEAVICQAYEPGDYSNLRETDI
T1 sequence (P43140 whole entry): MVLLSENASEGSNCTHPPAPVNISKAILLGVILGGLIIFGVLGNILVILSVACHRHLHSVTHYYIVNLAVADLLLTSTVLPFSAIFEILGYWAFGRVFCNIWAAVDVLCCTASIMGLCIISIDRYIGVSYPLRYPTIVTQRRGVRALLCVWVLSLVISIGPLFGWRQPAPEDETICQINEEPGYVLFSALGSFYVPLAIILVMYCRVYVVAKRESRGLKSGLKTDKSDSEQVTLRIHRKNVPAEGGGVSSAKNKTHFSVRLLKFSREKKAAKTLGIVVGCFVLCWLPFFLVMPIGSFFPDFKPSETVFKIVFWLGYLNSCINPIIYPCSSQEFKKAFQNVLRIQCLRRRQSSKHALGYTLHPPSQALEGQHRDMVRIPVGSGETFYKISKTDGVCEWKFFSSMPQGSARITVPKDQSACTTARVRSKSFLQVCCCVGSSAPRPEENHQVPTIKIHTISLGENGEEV

D(2) dopamine receptor = D(2) dopamine receptor (Rattus norvegicus, UniProt P61169); assay: Binding affinity against dopamine receptor D2
D(2) dopamine receptor, sequence (P61169 whole entry): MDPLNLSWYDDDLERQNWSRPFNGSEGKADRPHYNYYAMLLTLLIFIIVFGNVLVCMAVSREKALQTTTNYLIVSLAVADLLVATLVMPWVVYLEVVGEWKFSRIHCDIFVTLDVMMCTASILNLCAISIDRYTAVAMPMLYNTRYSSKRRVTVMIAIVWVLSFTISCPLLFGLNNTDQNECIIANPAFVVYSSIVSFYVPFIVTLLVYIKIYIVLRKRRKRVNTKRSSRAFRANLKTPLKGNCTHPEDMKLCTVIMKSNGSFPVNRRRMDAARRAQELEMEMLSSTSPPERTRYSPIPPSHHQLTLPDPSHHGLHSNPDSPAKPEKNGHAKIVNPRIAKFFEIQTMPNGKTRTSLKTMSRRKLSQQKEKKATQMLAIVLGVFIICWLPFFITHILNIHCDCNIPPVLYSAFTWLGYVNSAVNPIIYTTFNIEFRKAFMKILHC

D(1A) dopamine receptor [3] = target: T2, D(1A) dopamine receptor (Rattus norvegicus, UniProt P18901); assay: The compound was tested for the binding affinity against Dopamine receptor D1 activity is expressed as IC50 values.
T2 sequence (P18901 whole entry): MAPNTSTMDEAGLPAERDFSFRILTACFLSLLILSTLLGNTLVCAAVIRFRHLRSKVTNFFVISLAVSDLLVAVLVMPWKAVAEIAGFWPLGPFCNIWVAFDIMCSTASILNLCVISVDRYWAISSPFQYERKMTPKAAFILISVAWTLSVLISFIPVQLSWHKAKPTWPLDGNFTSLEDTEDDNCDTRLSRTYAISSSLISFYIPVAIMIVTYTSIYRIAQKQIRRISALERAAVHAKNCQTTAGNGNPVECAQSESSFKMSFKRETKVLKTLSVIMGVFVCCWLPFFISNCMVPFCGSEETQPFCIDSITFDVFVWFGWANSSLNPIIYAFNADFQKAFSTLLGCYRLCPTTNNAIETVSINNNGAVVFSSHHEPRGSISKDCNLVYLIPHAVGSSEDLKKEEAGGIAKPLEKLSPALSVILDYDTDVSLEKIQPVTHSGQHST
Method in brief: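 [3H]SCH 23390 displaced from rat striatal membrane preparations; IC50 read from log-concentration–effect curves, two complete curves of five test concentrations run in triplicate over three decades.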

[4] = target: 5-hydroxytryptamine receptor 2A (Rattus norvegicus, UniProt P14842); assay: Binding affinity for 5-hydroxytryptamine 2A receptor, activity is expressed as IC50 values.
5-hydroxytryptamine receptor 2A, sequence (P14842 whole entry): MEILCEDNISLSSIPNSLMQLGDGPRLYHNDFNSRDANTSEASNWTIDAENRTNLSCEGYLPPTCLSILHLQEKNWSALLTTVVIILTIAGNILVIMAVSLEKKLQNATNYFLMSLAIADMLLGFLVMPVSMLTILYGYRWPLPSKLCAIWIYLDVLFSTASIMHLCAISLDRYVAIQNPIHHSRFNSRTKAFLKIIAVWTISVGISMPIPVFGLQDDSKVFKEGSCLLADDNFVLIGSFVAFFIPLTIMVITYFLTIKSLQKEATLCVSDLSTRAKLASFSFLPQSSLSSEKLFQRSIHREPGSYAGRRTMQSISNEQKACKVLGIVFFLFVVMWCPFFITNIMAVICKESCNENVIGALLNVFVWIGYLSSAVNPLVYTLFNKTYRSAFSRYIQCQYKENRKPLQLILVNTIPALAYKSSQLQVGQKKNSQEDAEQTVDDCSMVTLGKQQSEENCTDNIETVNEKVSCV

Rattus norvegicus [5] = organism: Rattus norvegicus; assay: In vitro inhibition of [3H]dopamine uptake in rat corpus striatum homogenates.; format: functional
D(1A) dopamine receptor [6] = target: T2, D(1A) dopamine receptor; assay: Binding affinity for dopamine receptor D1, activity is expressed as IC50 values.
Rattus norvegicus [7] = organism: Rattus norvegicus; assay: In vitro inhibition of [3H]NE uptake in rat occipital lobe (plus temporal cortex) homogenates.; format: functional
Rattus norvegicus [8] = organism: Rattus norvegicus; assay: In vitro inhibition of [3H]5-HT uptake in rat brain (minus pons, medulla oblongata and cerebellum) homogenates.; format: functional
[9] = Rattus norvegicus, read-out: ED50

IC50 (D(1A) dopamine receptor [3]) [nM] | SMILES | ED50 (Rattus norvegicus [1]; [9]) [µmol/kg] | ED50 (Mus musculus; Mus musculus, read-out: ED50) [µmol/kg] | IC50 [2] [nM] | IC50 (D(2) dopamine receptor) [nM] | ED50 (Rattus norvegicus [1]) [µM/kg] | IC50 [4] [nM] | ED50 (Mus musculus) [µM/kg] | IC50 (Rattus norvegicus [5]) [nM] | IC50 (D(1A) dopamine receptor [6]) [nM] | IC50 (Rattus norvegicus [7]) [nM] | IC50 (Rattus norvegicus [8]) [nM]
 | CN1CCN(C2CC(c3ccsc3)c3ccc(Cl)cc32)CC1(C)C (configuration not stated) | 44 | 1.3 | 14 |  |  |  |  |  |  |  | 
 | CN1CCN(C2CC(c3ccc(F)cc3)c3cc(Cl)ccc32)CC1(C)C (configuration not stated) |  | > 110 | 94 |  |  |  |  |  |  |  | 
 | CN1CCN(C2CC(c3ccc(F)cc3)c3cccc(F)c32)CC1(C)C (configuration not stated) | > 90 | 6.9 | 15 |  |  |  |  |  |  |  | 
480 | CN1CCN(C2CC(c3ccccc3)c3ccccc32)CC1 (configuration not stated) |  |  |  | 690 |  |  |  |  |  |  | 
8.3 | OCCN1CCN(C2CC(c3ccc(F)cc3)c3ccc(Cl)cc32)CC1 (configuration not stated) |  |  |  |  |  |  |  |  |  |  | 
1800 | OCCN1CCN(C2CC(c3ccc(F)cc3)c3cc(Cl)ccc32)CC1 (configuration not stated) |  |  |  |  |  |  |  |  |  |  | 
2000 | OCCN1CCN(C2CC(c3ccc(F)cc3)c3c(Cl)cccc32)CC1 (configuration not stated) |  |  |  |  |  |  |  |  |  |  | 
 | CN1CCN(C2CC(c3ccccc3)c3ccc(Cl)cc32)CC1(C)C (single isomer, unassigned; (-)) |  |  | 10 | 9.5 | >85 | 4.4 | 8.8 | 390 | 1.1 | 1700 | 4000
 | CC1(C)CN(C2CC(c3ccsc3)c3ccc(Cl)cc32)CCN1 (single isomer, unassigned; (-)) | > 49 | 11 | 25 | 7.1 |  | 1.9 |  | 2700 | 0.84 | 4000 | 4500
 | CN1CCN(C2CC(c3ccccc3)c3ccc(Cl)cc32)CC1(C)C (stereo in doubt; 38) | > 76 |  | 23 |  |  |  | 24 |  |  |  | 
 | CN1CCN(C2CC(c3ccc(F)cc3)c3ccc(F)cc32)CC1(C)C (stereo in doubt; 40) |  |  | 12 |  | >68 |  | 2.1 |  |  |  | 
 | CC1(C)CN(C2CC(c3ccc(F)cc3)c3ccc(Cl)cc32)CCN1 (stereo in doubt; 41) | > 48 | 6.7 | 39 |  |  |  |  |  |  |  | 
 | CN1CCN(C2CC(c3ccc(F)cc3)c3ccccc32)CC1(C)C (stereo in doubt; (-)-39) |  |  | 4.4 | 12 | >44 | 2.9 | 7.2 | 5200 | 2.5 | 17000 | 10000
 | CN1CCN(C2CC(c3ccc(F)cc3)c3ccc(F)cc32)CC1(C)C (stereo in doubt; (-)-40) | 42 |  | 4.7 | 6.8 |  | 1.9 | 1 | 4000 | 0.71 | > 10000 | 12000
 | CC1(C)CN(C2CC(c3ccc(F)cc3)c3ccc(Cl)cc32)CCN1 (stereo in doubt; (-)-41) |  |  | 12 | 9 | >84 | 3.7 | 5.6 | 400 | 1.1 | 2200 | 1800

Reference: ChEMBL document CHEMBL1128174, “Enhanced D1 affinity in a series of piperazine ring substituted 1-piperazino-3-arylindans with potential atypical antipsychotic activity” (J Med Chem, 1995)
